This note sets out measurements from ChEMBL document CHEMBL2163244, “Structure-guided design, synthesis and biological evaluation of novel DNA ligase inhibitors with in vitro and in vivo anti-staphylococcal activity” (Bioorg Med Chem Lett, 2012).

Molecules are shown by their SMILES. In brackets after ≈: the same amount, converted by molar mass. Activity calls are given as the source filed them. The rule behind the calls is not given here. Where only a bound is given, the exact number is not on record here.

In test [1] the test system is Escherichia coli. Briefly: Antibacterial activity against tolC/rfaC-deficient Escherichia coli. The format is functional.
Test [2] relates to Staphylococcus aureus. The experiment in a line: Antibacterial activity against wild type Staphylococcus aureus ATCC 29213 by CLSI dilution method. Type of test: functional.
Test [3] is described as follows: Inhibition of Streptococcus pneumoniae NAD-dependent DNA ligase assessed as equilibrium dissociation constant.
Test [4] concerns Haemophilus influenzae. The experiment in a line: Antibacterial activity against wild type Haemophilus influenzae A921 by CLSI dilution method. Type of test: functional.
Test [5] has as its target DNA ligase 1 (Homo sapiens) (UniProt P18858). Briefly: Inhibition of human DNA Ligase 1.
The nature of test [6]: Inhibition of Escherichia coli NAD-dependent DNA ligase.
Test [7] concerns Streptococcus pneumoniae. The experiment in a line: Antibacterial activity against wild type Streptococcus pneumoniae A-216 by CLSI dilution method. The format is functional.
Test [8] deals with T1, Dihydrofolate reductase (Homo sapiens) (UniProt P00374).
T1 sequence (whole entry): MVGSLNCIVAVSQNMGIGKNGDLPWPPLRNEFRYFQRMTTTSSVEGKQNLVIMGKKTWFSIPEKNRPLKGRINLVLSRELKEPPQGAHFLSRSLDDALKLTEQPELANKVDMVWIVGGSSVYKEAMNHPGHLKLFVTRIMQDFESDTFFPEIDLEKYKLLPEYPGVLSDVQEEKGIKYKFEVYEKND
The experiment in a line: Inhibition of human DHFR.

The subject of test [9] is Escherichia coli. Briefly: Antibacterial activity against tolC/rfaC-deficient Escherichia coli harboring ligA251 mutant. Type of test: functional. A digest of the protocol: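 MIC read-out. The E. coli strain carries only the ligA251 allele (L15F exchange), which gives more than 20-fold reduced ligation activity and sensitizes it to LigA inhibitors.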
Test [10] deals with DNA ligase 1 (Homo sapiens) (UniProt P18858). Briefly: Inhibition of human DNA Ligase 1 at 25 uM.
Test [11] addresses T1, Dihydrofolate reductase (Homo sapiens). The experiment in a line: Inhibition of human DHFR at 25 uM.
Test [12] has as its target DNA ligase (Staphylococcus aureus, UniProt Q9AIU7). The experiment in a line: Inhibition of Staphylococcus aureus NAD-dependent DNA ligase.

Regarding `NC(=O)c1cc2cc(Cc3ccccc3)c(C(F)(F)F)nc2nc1N`, the MIC was 16 µg/mL (≈ 46.2 µM) in [1]; over 16 µg/mL in test [2]; 4 µg/mL (≈ 11.6 µM) in test [4]; over 16 µg/mL in [7]; 0.125 µg/mL (≈ 0.361 µM) in test [9]. Further, the Kd in test [3] is 0.141 µM. Moreover, the inhibition result in [5] and in test [8] was “inactive” each time. In addition, in [6], the IC50 amounted to 0.8 µM.

In the case of `NC(=O)c1cc2c(N3CC[C@@H](N)C3)c(Br)c(C(F)(F)F)nc2nc1N`, the MIC in test [1] is over 16 µg/mL; in test [2] it was over 16 µg/mL; in test [4], 8 µg/mL (≈ 19.1 µM); in test [7], over 16 µg/mL; in [9], 1 µg/mL (≈ 2.39 µM). Moreover, the Kd in test [3] was 0.086 µM. Besides, the inhibition entry in test [5] and in test [8] was “inactive” each time. In addition, in test [6], half-maximal inhibition (IC50) was put at 1 µM.

Take `NC(=O)c1cc2c(-c3ccccc3)cc(C(F)(F)F)nc2nc1N`: the MIC is 32 µg/mL (≈ 96.3 µM) in test [1]; over 16 µg/mL in test [2]; 8 µg/mL (≈ 24.1 µM) in test [4]; over 16 µg/mL in test [7]; 0.5 µg/mL (≈ 1.5 µM) in test [9]. Moreover, in [3], the dissociation constant Kd came out at 0.237 µM. For the same molecule, the inhibition result in test [5] and in test [8] was “inactive” in each case. In addition, the IC50 in test [6] is 2.5 µM.

Take `Cc1c(Cc2ccccc2)c(Cl)nc2nc(N)c(C(N)=O)cc12`: the MIC in test [1] was found to be 4 µg/mL (≈ 12.2 µM); in [2], 4 µg/mL (≈ 12.2 µM); in test [4], 2 µg/mL (≈ 6.12 µM); in [7] it was 4 µg/mL (≈ 12.2 µM); in test [9], 0.125 µg/mL (≈ 0.383 µM). The Kd in [3] was determined as 0.107 µM. Also, the inhibition result in test [5] and in test [8] was “inactive” each time. The molecule further registered an IC50 in test [6] of 0.5 µM.

Take `NC(=O)c1cc2cc(Br)c(C3CCCC3)nc2nc1N`: the MIC in test [1] was over 16 µg/mL; in test [2], over 16 µg/mL; in test [4] it was over 16 µg/mL; in test [7] it was over 16 µg/mL; in test [9] it was 4 µg/mL (≈ 11.9 µM). Moreover, the Kd in test [3] is 0.184 µM. Also, the inhibition result in test [5] and in [8] was “inactive” each time. The concentration for half-maximal inhibition (IC50) in test [6] stood at 0.5 µM.

Take `CN(CCO)c1c(Br)c(C(F)(F)F)nc2nc(N)c(C(N)=O)cc12`: the MIC in test [1] is over 16 µg/mL; in [2] it was 8 µg/mL (≈ 19.6 µM); in [4] it was 4 µg/mL (≈ 9.8 µM); in [7], 8 µg/mL (≈ 19.6 µM); in test [9] it was 0.5 µg/mL (≈ 1.22 µM). Moreover, the Kd in test [3] turned out to be 0.057 µM. The inhibition entry in [5] and in test [8] was “inactive” in each case. Besides, half-maximal inhibition in test [6] (IC50) required 0.7 µM.

`C=CCc1c(Cl)nc2nc(N)c(C(N)=O)cc2c1C`: the MIC in test [1] was 8 µg/mL (≈ 28.9 µM); in test [2] it was 8 µg/mL (≈ 28.9 µM); in [4], 4 µg/mL (≈ 14.5 µM); in test [7], over 16 µg/mL; in test [9] it was 0.125 µg/mL (≈ 0.452 µM). Besides, in [3], the Kd is 0.116 µM. Moreover, the inhibition result in test [5] and in [8] was “inactive” in each case. This molecule gave an IC50 in [6] of 0.8 µM.

Turning to `CC(C)(C)c1nc2nc(N)c(C(N)=O)cc2cc1Br`, the MIC in test [1] was 8 µg/mL (≈ 24.8 µM); in test [2], 4 µg/mL (≈ 12.4 µM); in [4], 2 µg/mL (≈ 6.19 µM); in test [7], 8 µg/mL (≈ 24.8 µM); in test [9], 0.25 µg/mL (≈ 0.774 µM). Also, the Kd in [3] turned out to be 0.077 µM. Moreover, the inhibition result in test [5] and in test [8] was “inactive” each time. This molecule came in with an IC50 in test [6] of 0.3 µM.

For `COCCc1cc(C(F)(F)F)nc2nc(N)c(C(N)=O)cc12`, the MIC is over 16 µg/mL in test [1]; over 16 µg/mL in [2]; 4 µg/mL (≈ 12.7 µM) in test [4]; over 16 µg/mL in test [7]; 2 µg/mL (≈ 6.36 µM) in test [9]. The Kd in test [3] is 0.458 µM. For the same molecule, the inhibition result in test [5] and in [8] was “inactive” each time. This molecule showed a concentration for half-maximal inhibition (IC50) in test [6] of 10 µM.

With `Cc1c(Cc2ccncc2)c(Cl)nc2nc(N)c(C(N)=O)cc12`, the MIC is over 16 µg/mL in test [1]; over 16 µg/mL in test [2]; 2 µg/mL (≈ 6.1 µM) in [4]; 8 µg/mL (≈ 24.4 µM) in test [7]; 0.25 µg/mL (≈ 0.763 µM) in test [9]. Besides, the Kd in [3] was found to be 0.118 µM. In addition, the inhibition result in [5] and in test [8] was “inactive” throughout. This molecule came in with a half-inhibitory concentration (IC50) in test [6] of 1 µM.

Turning to `NC(=O)c1cc2cc(C3CCCC3)c(C(F)(F)F)nc2nc1N`, the MIC in [1] is over 16 µg/mL; in test [2] it was over 16 µg/mL; in test [4], 16 µg/mL (≈ 49.3 µM); in test [7] it was 16 µg/mL (≈ 49.3 µM); in test [9] it was 4 µg/mL (≈ 12.3 µM). The Kd in [3] came to 0.15 µM. In addition, the inhibition result in test [5] and in test [8] was “inactive” in each case. Further, half-maximal inhibition in [6] (IC50) was put at 2.5 µM.

Consider `C=Cc1cc2cc(C(N)=O)c(N)nc2nc1C(F)(F)F`, for which the MIC is 8 µg/mL (≈ 28.3 µM) in test [1]; 2 µg/mL (≈ 7.09 µM) in [2]; 1 µg/mL (≈ 3.54 µM) in test [4]; over 16 µg/mL in [7]; 0.125 µg/mL (≈ 0.443 µM) in [9]. The Kd in test [3] stood at 0.089 µM. Besides, the inhibition entry in [5] and in test [8] was “inactive” in each case. Besides, in test [6], the IC50 came out at 0.4 µM.

Take `NC(=O)c1cc2cc(C3CC3)c(C(F)(F)F)nc2nc1N`: the MIC was 2 µg/mL (≈ 6.75 µM) in test [1]; 1 µg/mL (≈ 3.38 µM) in test [2]; 0.5 µg/mL (≈ 1.69 µM) in test [4]; 16 µg/mL (≈ 54 µM) in [7]; 0.125 µg/mL (≈ 0.422 µM) in test [9]. Moreover, the equilibrium dissociation constant (Kd) in [3] was 0.083 µM. Moreover, the inhibition result in [5] and in test [8] was “inactive” each time. In test [6], this molecule came in with an IC50 of 0.4 µM.

As to `CC(C)c1cc2cc(C(N)=O)c(N)nc2nc1C(F)(F)F`, the MIC was over 16 µg/mL in test [1]; 16 µg/mL (≈ 53.6 µM) in [2]; 8 µg/mL (≈ 26.8 µM) in test [4]; over 16 µg/mL in test [7]; 1 µg/mL (≈ 3.35 µM) in [9]. For the same molecule, in test [3], the Kd amounted to 0.152 µM. The inhibition result in [5] and in test [8] was “inactive” in each case. The molecule further had a 50% inhibitory concentration (IC50) in test [6] of 0.8 µM.

Turning to `NC(=O)c1cc2c(N3CC(O)C3)c(Br)c(C(F)(F)F)nc2nc1N`, the MIC in test [1] was 4 µg/mL (≈ 9.85 µM); in test [2], 16 µg/mL (≈ 39.4 µM); in test [4] it was 4 µg/mL (≈ 9.85 µM); in [7], over 16 µg/mL; in [9], 0.125 µg/mL (≈ 0.308 µM). For the same molecule, in [3], the dissociation constant Kd was 0.043 µM. In addition, the inhibition result in test [5] and in test [8] was “inactive” each time. It took 0.5 µM to reach half-maximal inhibition in test [6] (IC50).

In the case of `Cc1cc(C(F)(F)F)nc2nc(N)c(C(N)=O)cc12`, the MIC in test [1] is 4 µg/mL (≈ 14.8 µM); in test [2] it was 8 µg/mL (≈ 29.6 µM); in [4] it was 0.5 µg/mL (≈ 1.85 µM); in test [7] it was over 16 µg/mL; in test [9], 0.25 µg/mL (≈ 0.925 µM). Also, in test [3], the Kd worked out at 0.048 µM. The inhibition entry in test [5] and in [8] was “inactive” throughout. For the same molecule, in test [6], the IC50 came to 0.5 µM.

`COc1nc2nc(N)nc(N)c2nc1C`: the MIC was over 16 µg/mL in test [1] and 2 µg/mL (≈ 9.7 µM) in test [9]. Further, the inhibition result in [10] and in test [11] was “inactive” in each case. The IC50 in [6] amounted to 25 µM; in [12], 2.5 µM.

As to `NCc1cc(C(F)(F)F)nc2nc(N)c(C(N)=O)cc12`, the MIC in test [1] is over 16 µg/mL; in test [2], over 16 µg/mL; in test [4] it was 4 µg/mL (≈ 14 µM); in test [7] it was over 16 µg/mL; in test [9], 1 µg/mL (≈ 3.51 µM). Further, the equilibrium dissociation constant (Kd) in test [3] was 0.102 µM. Also, the inhibition entry in test [5] and in test [8] was “inactive” throughout. The midpoint of inhibition in [6], the IC50, lay at 2.5 µM.

With `NC(=O)c1cc2c(N3CC[C@@H](O)C3)c(Br)c(C(F)(F)F)nc2nc1N`, the MIC in test [1] was found to be 4 µg/mL (≈ 9.52 µM); in [2], 8 µg/mL (≈ 19 µM); in test [4] it was 8 µg/mL (≈ 19 µM); in [7] it was 8 µg/mL (≈ 19 µM); in [9], 0.125 µg/mL (≈ 0.297 µM). For the same molecule, the Kd in test [3] amounted to 0.031 µM. For the same molecule, the inhibition entry in test [5] and in test [8] was “inactive” each time. The molecule further showed an IC50 in [6] of 0.7 µM.

Regarding `NC(=O)c1cc2cc(CO)c(C(F)(F)F)nc2nc1N`, the MIC in test [1] is over 16 µg/mL; in test [2], over 16 µg/mL; in [4], 2 µg/mL (≈ 6.99 µM); in test [7], over 16 µg/mL; in test [9], 2 µg/mL (≈ 6.99 µM). Further, in test [3], the dissociation constant (Kd) was found to be 0.389 µM. In addition, the inhibition result in [5] and in test [8] was “inactive” each time. The IC50 in test [6] was 0.5 µM.
